Data as given in ChEMBL document CHEMBL5653631, “A Potent and Selective ULK1 Inhibitor Suppresses Autophagy and Sensitizes Cancer Cells to Nutrient Stress” (iScience, 2018).
One block for each molecule: values may come before it.

Legend:
[1] = molecular target: Serine/threonine-protein kinase/endoribonuclease IRE1 (Homo sapiens) (UniProt O75460); assay: Inhibition of human recombinant IRE1 at 500 nM related to control ULK1
[2] = molecular target: SRSF protein kinase 2 (Homo sapiens) (UniProt P78362); assay: Inhibition of human recombinant SRPK2 at 500 nM related to control ULK1
Chain of SRSF protein kinase 2 (Homo sapiens) (P78362 whole entry, looked up): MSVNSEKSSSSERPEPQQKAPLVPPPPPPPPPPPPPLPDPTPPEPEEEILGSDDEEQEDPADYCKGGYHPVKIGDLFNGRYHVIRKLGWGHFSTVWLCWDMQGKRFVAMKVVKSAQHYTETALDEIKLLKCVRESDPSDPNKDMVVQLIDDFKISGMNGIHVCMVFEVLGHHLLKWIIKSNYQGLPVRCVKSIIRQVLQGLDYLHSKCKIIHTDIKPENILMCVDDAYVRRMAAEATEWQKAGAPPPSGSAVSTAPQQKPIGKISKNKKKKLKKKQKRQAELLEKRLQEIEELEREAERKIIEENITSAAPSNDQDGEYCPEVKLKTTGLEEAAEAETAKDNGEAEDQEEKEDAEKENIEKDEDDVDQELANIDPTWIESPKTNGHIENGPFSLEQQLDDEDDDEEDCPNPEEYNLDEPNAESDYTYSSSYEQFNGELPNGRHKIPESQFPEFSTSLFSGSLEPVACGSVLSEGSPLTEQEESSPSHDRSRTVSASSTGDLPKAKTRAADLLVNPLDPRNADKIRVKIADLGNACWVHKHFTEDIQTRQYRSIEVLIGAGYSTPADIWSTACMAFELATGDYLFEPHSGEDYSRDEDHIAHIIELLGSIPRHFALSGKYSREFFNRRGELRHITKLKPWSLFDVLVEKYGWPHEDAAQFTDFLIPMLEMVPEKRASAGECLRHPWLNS

[3] = molecular target: Platelet-derived growth factor receptor beta (Homo sapiens) (UniProt P09619); assay: Inhibition of human recombinant PDGFRb at 15 nM related to control ULK1
[4] = molecular target: T1, Serine/threonine-protein kinase NLK (Homo sapiens) (UniProt Q9UBE8); assay: Inhibition of human recombinant NLK at 15 nM in presence of ATP by radiometric assay relative to control
T1 sequence (whole entry): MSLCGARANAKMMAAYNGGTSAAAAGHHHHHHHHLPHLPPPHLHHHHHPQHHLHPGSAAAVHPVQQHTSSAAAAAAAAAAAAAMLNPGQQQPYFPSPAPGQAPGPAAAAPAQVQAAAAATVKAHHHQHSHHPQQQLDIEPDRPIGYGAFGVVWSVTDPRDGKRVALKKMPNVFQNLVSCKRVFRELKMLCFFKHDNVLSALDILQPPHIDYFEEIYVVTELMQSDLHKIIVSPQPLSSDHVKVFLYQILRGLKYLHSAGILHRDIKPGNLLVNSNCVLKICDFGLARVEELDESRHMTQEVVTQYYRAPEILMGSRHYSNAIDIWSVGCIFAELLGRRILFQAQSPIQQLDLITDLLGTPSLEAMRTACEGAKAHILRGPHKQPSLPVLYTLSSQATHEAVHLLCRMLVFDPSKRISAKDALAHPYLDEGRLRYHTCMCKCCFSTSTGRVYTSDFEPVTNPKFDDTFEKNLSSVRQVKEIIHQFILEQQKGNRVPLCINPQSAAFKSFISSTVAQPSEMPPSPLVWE

[5] = molecular target: T2, Serine/threonine-protein kinase Nek2 (Homo sapiens) (UniProt P51955); assay: Inhibition of human recombinant NEK2 at 15 nM related to control ULK1
T2 sequence (whole entry): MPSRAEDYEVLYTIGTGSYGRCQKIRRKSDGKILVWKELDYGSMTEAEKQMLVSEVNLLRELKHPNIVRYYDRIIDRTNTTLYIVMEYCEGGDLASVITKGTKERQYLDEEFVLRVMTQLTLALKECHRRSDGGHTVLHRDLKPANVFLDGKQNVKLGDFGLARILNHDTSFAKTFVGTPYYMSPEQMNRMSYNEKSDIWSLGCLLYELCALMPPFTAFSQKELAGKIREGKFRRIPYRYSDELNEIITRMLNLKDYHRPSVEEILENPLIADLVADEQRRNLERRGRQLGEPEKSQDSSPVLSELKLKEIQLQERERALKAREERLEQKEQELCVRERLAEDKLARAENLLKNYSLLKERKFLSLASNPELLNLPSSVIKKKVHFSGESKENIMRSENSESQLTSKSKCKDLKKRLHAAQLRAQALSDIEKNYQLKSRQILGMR

[6] = molecular target: Platelet-derived growth factor receptor alpha (Homo sapiens) (UniProt P16234); assay: Inhibition of human recombinant PDGFRa at 15 nM related to control ULK1
Chain of Platelet-derived growth factor receptor alpha (Homo sapiens) (P16234 whole entry): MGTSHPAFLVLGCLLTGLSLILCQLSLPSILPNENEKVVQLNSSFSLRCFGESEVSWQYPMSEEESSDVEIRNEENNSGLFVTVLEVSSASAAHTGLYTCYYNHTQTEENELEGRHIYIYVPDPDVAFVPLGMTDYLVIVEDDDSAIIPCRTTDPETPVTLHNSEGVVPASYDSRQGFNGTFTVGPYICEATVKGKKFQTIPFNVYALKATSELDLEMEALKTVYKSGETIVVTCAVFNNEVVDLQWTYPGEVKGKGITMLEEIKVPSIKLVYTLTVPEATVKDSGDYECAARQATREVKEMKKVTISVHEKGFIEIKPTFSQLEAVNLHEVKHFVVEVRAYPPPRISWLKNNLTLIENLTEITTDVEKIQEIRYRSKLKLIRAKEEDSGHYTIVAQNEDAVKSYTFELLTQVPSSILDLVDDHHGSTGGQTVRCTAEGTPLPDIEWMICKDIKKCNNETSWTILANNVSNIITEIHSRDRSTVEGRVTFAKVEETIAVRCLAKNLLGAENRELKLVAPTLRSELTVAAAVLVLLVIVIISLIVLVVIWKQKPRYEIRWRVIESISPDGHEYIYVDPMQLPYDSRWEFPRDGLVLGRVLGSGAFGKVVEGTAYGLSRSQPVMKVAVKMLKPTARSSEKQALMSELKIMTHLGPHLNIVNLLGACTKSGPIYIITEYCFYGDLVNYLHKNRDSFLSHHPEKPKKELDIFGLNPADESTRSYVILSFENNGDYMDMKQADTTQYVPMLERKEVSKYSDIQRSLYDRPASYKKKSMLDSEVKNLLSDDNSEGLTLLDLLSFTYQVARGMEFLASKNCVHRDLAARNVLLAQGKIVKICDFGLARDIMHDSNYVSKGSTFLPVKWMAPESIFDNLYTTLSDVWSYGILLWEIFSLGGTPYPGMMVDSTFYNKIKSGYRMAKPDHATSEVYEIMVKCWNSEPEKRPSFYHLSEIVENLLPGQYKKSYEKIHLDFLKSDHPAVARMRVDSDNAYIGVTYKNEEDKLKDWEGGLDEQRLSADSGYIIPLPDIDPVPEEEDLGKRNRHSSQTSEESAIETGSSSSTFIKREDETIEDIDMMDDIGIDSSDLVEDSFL

[7] = molecular target: Calcium/calmodulin-dependent protein kinase type II subunit alpha (Homo sapiens) (UniProt Q9UQM7); assay: Inhibition of human recombinant CaMK2a at 15 nM in presence of ATP by radiometric assay relative to control
Chain of Calcium/calmodulin-dependent protein kinase type II subunit alpha (Homo sapiens) (Q9UQM7 whole entry): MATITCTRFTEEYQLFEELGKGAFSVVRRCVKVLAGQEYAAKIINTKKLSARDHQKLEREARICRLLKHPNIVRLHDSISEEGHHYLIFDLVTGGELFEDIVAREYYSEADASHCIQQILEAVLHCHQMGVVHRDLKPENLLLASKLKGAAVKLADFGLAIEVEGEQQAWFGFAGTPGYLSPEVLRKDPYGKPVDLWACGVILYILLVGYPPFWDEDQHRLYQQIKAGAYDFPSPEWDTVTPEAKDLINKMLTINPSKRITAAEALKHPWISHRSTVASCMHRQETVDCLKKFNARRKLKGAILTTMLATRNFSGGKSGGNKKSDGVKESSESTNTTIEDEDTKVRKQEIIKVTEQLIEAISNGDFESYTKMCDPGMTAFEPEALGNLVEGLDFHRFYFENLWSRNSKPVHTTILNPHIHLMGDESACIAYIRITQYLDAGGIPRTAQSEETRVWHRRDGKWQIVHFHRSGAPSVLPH

[8] = molecular target: G protein-coupled receptor kinase 6 (Homo sapiens) (UniProt P43250); assay: Inhibition of human recombinant GPRK6 at 15 nM in presence of ATP by radiometric assay relative to control
Chain of G protein-coupled receptor kinase 6 (Homo sapiens) (P43250 whole entry, looked up): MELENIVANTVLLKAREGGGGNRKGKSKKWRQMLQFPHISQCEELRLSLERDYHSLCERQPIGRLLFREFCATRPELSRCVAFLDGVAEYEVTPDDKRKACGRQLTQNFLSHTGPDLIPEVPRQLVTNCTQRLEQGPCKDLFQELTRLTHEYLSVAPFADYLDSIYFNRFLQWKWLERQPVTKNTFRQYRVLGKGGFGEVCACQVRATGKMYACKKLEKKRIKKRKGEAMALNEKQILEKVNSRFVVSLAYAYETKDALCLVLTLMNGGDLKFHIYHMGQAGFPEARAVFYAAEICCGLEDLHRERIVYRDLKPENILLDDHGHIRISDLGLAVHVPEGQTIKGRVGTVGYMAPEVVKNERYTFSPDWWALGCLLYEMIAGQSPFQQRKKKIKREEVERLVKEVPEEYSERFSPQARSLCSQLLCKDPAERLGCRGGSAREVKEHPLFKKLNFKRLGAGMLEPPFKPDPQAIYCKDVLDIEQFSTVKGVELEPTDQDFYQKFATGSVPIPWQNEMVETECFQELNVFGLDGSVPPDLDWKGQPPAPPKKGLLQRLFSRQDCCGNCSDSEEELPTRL

[9] = molecular target: Serine/threonine-protein kinase N2 (Homo sapiens) (UniProt Q16513); assay: Inhibition of human recombinant PKN2 at 15 nM in presence of ATP by radiometric assay relative to control
Chain of Serine/threonine-protein kinase N2 (Homo sapiens) (Q16513 whole entry, looked up): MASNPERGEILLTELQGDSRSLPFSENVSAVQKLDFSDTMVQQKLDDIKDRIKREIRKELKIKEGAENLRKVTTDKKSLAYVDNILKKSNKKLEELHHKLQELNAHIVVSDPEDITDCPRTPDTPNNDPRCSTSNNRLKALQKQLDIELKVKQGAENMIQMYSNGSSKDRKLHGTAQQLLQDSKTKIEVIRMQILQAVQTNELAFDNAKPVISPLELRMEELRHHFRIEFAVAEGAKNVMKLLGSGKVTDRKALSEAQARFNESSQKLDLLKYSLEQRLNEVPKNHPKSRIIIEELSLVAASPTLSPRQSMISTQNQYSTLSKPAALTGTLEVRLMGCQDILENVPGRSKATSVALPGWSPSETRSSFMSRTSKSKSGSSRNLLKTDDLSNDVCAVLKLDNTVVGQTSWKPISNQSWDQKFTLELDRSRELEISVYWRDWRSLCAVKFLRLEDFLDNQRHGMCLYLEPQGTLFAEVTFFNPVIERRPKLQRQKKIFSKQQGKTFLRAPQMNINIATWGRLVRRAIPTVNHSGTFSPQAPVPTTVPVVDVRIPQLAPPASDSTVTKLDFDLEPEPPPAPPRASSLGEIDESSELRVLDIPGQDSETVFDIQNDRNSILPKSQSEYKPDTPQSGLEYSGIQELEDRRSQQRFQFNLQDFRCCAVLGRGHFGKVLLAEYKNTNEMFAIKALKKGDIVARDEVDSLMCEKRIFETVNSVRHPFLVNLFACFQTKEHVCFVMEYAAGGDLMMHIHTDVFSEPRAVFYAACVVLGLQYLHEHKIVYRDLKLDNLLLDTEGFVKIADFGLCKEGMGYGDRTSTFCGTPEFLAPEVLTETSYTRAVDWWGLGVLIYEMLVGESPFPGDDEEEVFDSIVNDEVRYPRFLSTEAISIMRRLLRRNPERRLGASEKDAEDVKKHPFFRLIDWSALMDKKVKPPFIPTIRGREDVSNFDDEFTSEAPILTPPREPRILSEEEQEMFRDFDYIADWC

[10] = molecular target: T3, Ephrin type-B receptor 4 (Homo sapiens) (UniProt P54760); assay: Inhibition of human recombinant EphB4 at 15 nM related to control ULK1
T3 sequence (whole entry): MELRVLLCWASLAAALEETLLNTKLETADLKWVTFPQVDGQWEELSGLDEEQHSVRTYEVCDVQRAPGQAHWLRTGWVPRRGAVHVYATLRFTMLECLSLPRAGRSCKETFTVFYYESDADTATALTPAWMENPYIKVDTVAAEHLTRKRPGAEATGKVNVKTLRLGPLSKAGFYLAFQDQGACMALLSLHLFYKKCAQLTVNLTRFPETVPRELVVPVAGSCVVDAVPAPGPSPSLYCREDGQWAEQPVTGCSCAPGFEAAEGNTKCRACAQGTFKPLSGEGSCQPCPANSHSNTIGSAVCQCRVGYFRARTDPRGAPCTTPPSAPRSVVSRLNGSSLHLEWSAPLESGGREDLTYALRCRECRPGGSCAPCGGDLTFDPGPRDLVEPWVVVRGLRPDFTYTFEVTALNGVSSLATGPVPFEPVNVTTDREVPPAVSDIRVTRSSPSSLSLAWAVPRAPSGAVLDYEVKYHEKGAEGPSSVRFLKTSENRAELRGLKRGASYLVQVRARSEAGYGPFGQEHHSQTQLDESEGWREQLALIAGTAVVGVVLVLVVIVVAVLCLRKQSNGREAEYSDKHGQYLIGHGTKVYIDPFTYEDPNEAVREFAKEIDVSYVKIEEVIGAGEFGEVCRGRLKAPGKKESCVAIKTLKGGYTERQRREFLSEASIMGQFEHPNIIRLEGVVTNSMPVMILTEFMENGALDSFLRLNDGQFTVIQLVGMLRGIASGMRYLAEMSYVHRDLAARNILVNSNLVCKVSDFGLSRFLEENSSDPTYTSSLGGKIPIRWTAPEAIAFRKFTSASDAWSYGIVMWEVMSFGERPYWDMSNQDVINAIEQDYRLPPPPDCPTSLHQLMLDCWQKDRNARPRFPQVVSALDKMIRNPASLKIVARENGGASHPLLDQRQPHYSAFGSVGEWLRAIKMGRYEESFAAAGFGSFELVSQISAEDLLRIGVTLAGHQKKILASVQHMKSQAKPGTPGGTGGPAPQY

[11] = molecular target: MAP kinase-activated protein kinase 3 (Homo sapiens) (UniProt Q16644); assay: Inhibition of human recombinant MAPKAPK3 at 40 nM in presence of ATP by radiometric assay relative to control
[12] = molecular target: Serine/threonine-protein kinase SIK1 (Homo sapiens) (UniProt P57059); assay: Inhibition of human recombinant SIK at 40 nM related to control ULK1
Chain of Serine/threonine-protein kinase SIK1 (Homo sapiens) (P57059 whole entry): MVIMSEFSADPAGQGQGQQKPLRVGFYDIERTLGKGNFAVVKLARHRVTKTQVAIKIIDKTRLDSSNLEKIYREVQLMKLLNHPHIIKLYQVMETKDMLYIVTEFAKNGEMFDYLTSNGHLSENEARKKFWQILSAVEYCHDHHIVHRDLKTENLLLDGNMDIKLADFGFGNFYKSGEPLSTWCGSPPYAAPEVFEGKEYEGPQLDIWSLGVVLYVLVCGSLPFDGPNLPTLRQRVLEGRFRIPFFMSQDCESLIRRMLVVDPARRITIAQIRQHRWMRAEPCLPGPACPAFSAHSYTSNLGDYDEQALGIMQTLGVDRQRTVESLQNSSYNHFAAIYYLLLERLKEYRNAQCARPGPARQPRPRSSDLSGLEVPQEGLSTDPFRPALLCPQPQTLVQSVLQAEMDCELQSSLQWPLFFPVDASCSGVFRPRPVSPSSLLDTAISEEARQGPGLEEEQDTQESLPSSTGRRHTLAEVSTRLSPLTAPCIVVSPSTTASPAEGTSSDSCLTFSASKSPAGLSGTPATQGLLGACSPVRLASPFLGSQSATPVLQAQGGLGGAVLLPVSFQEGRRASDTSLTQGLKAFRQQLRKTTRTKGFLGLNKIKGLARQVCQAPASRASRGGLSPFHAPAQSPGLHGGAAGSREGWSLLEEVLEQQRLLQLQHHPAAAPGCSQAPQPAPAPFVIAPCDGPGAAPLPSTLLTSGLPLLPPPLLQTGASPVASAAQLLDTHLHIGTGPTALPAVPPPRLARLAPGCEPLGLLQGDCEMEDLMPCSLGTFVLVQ

[13] = molecular target: RAC-alpha serine/threonine-protein kinase (Homo sapiens) (UniProt P31749); assay: Inhibition of human recombinant AKT1 at 40 nM in presence of ATP by radiometric assay relative to control
Chain of RAC-alpha serine/threonine-protein kinase (Homo sapiens) (P31749 whole entry): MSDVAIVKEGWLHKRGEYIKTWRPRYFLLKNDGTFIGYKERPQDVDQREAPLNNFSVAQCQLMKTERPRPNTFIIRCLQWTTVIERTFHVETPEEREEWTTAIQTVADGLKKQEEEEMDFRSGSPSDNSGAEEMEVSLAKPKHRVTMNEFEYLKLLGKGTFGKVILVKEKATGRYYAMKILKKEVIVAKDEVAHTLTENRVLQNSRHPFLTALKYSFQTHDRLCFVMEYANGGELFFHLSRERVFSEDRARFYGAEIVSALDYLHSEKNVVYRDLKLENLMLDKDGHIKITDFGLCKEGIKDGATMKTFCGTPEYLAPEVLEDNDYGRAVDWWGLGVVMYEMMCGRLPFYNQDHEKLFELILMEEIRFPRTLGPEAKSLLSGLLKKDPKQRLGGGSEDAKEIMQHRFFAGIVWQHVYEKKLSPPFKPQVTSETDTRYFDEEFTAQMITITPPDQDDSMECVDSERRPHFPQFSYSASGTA
Method in brief: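 Panel of 327 recombinant human kinases in radiometric activity assays, each screened in duplicate at a single inhibitor concentration; percent activity remaining relative to vehicle control, percent inhibition taken as 100 minus activity remaining.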

[14] = molecular target: Epithelial discoidin domain-containing receptor 1 (Homo sapiens) (UniProt Q08345); assay: Inhibition of human recombinant DDR1 at 40 nM in presence of ATP by radiometric assay relative to control

fold change (FC) [1]: 0
fold change (FC) [2]: 0.07
Structure (SMILES): CNC(=O)c1ccccc1Oc1nc(Nc2cc(OC)c(OC)c(OC)c2)ncc1Br

fold change (FC) [3]: 0
inhibition [4]: 9%
fold change (FC) [5]: 0.14
fold change (FC) [6]: 0.06
inhibition [7]: 41%
inhibition [8]: 0%
inhibition [9]: 0%
fold change (FC) [10]: 0.03
Structure (SMILES): CC(C)[C@H](NC(=O)c1cc(-c2cnn3cc(-c4ccc(OCCN5CCCCC5)cc4)cnc23)cs1)C(F)(F)F

inhibition [11]: 0%
fold change (FC) [12]: 0.27
inhibition [13]: 0%
inhibition [14]: 18%
Structure (SMILES): O=C(N[C@@H](C1CC1)C(F)(F)F)c1cc(-c2cnn3cc(-c4ccc(F)cc4)cnc23)cs1
